Data: ChEMBL document CHEMBL4364260, “Discovery of Ziresovir as a Potent, Selective, and Orally Bioavailable Respiratory Syncytial Virus Fusion Protein Inhibitor” (J Med Chem, 2019)

How the values were obtained:
[1] = Tmax in CD-1 mouse plasma at 10 mg/kg/day, po administered via gavage and measured up to 24 hrs by LC/MS/MS analysis; type: ADME, organism-based
[2] = Antiviral activity against Human respiratory syncytial virus A strain Long infected in BALB/c mouse assessed as log reduction in virus titer in lung at 12.5 mg/kg, po BID administered up to 8 hrs for 4 days relative to control; type: functional
Summary of the method: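 Six-week-old female BALB/c mice, housed specific-pathogen-free, were anesthetized intraperitoneally with ketamine/xylazine and given RSV Long strain intranasally (5×10^5 PFU in 100 µL). Oral dosing was twice daily (0 h and 8 h) for 4 days, 12 mice per group. Mice were then euthanized with CO₂ and lungs harvested for viral titer, compared with vehicle.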

For Cc1ccc2nc(N3CCS(=O)(=O)c4ccccc4C3)nc(NCC3(N)COC3)c2c1 [ZIRESOVIR], the Tmax [1] was 15 min and the FC [2] was greater than 1.
